We go through 7 molecules from publication PMC8144669 (The Journal of Biological Chemistry, 2021).

The term Ki denotes the dissociation constant of the complex between target and ligand, obtained from inhibition or displacement. A low value points to a stronger hold on the target. For orientation: Kd means the concentration at which binding is half-saturated. As a reminder, the kcat is the number of substrate molecules converted per active site and unit of time at saturation. In general, Km refers to the substrate concentration at which the rate is half of its maximum.

Common to all, as to format: biochemical
Data set [1] deals with T1, M3RA (MLL3SET-RBBP5AS-ABM-ASH2LSPRY) (Homo sapiens, UniProt Q8NEZ4). Put plainly: Mass-spectrometry-based. The method in brief: (§1)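 Enzyme (E. coli-expressed SET–RBBP5–ASH2L ternary complex) was preincubated 15 min with 0, 50 or 100 μM AdoHcy. […] Samples taken every 30 s were quenched with TFA (0.5% final) and chilled to 4 °C. Monomethylated peptide was measured by MALDI-TOF in a CHCA matrix. Data were analysed by Lineweaver–Burk plots and nonlinear fits to competitive, noncompetitive and uncompetitive models, choosing the best coefficient of determination and lowest error.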
T1 sequence (Q15291 330-360 partner limits assumed, one chain of several): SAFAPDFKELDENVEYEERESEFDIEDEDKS
T1 sequence (Q9UBL3 380-599 partner limits assumed, one chain of several): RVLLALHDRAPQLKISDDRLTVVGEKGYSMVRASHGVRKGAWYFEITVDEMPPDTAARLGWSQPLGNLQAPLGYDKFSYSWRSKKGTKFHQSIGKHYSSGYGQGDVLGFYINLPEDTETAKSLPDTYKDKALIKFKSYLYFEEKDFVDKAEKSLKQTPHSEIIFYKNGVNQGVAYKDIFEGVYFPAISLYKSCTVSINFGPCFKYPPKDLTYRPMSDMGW

Data set [2] has as its target T2, M4RA (MLL4SET-RBBP5AS-ABM-ASH2LSPRY) (Homo sapiens, UniProt O14686). Put plainly: Mass-spectrometry-based. The method in brief: as §1
Data set [3] deals with T1, M3RA (MLL3SET-RBBP5AS-ABM-ASH2LSPRY). Briefly: Continuous enzyme-coupled methylation assay, M3RA.
Data set [4] concerns the target T2, M4RA (MLL4SET-RBBP5AS-ABM-ASH2LSPRY). Put plainly: Continuous enzyme-coupled methylation assay, M4RA.
Substrate in data set [5]: C[S+](CC[C@H](N)C(=O)[O-])C[C@H]1O[C@@H](n2cnc3c(N)ncnc32)[C@H](O)[C@@H]1O
Put plainly: Continuous enzyme-coupled methylation assay, M3RA. Conditions: other: H3P20 fixed at 1600 μM; pH 8.0; 30.0 °C.

Substrate in data set [6]: C[S+](CC[C@H](N)C(=O)[O-])C[C@H]1O[C@@H](n2cnc3c(N)ncnc32)[C@H](O)[C@@H]1O
Briefly: Continuous enzyme-coupled methylation assay, M4RA. Conditions: other: H3P20 fixed at 1600 μM; pH 8.0; 30.0 °C.

[7] abbreviates: Ki, varied AdoMet, global fit to Competitive model (Model Fit: Competitive).
Where [8] appears, read: varied substrate AdoMet, H3P20 constant 400 μM.
[9] abbreviates: varied substrate H3P20, AdoMet constant 200 μM.

T2 sequence (Q15291 330-360 partner limits assumed, one chain of several): as the sequence (Q15291 330-360 partner limits assumed, one chain of several) above
T2 sequence (Q9UBL3 380-599 partner limits assumed, one chain of several): as the sequence (Q9UBL3 380-599 partner limits assumed, one chain of several) above

`Nc1ncnc2c1ncn2[C@@H]1O[C@H](CSCC[C@H](N)C(=O)O)[C@@H](O)[C@H]1O` [AdoHcy, S-adenosylhomocysteine]: the Ki in data set [1] (setting [7]) was determined as 4.19 µM; in data set [2] (setting [7]), 11.2 µM. The Inhibition pattern entry in data set [1] (setting [8]) is recorded as “Competitive”; in data set [1] (setting [9]) it was “Noncompetitive”; in data set [2] (setting [8]), “Competitive”; in data set [2] (setting [9]), “Noncompetitive”.

For `C[S+](CC[C@H](N)C(=O)[O-])C[C@H]1O[C@@H](n2cnc3c(N)ncnc32)[C@H](O)[C@@H]1O` (stereo partly shown) [AdoMet, S-adenosylmethionine], the dissociation constant (Kd) in data set [3] is 4.29 ± 0.44 µM; in data set [4] it was 10.3 ± 0.46 µM. In data set [3] (from secondary plots, Michaelis constant for formation of EAB from A to EB), the KBA was found to be 27.23 ± 3.05 µM.

Turning to `Nc1ncnc2c1ncn2[C@@H]1O[C@H](C[C@@H](N)CC[C@H](N)C(=O)O)[C@@H](O)[C@H]1O` [Sinefungin], the Inhibition pattern entry in data set [3] (setting [8]) is given as “Competitive”; in data set [3] (setting [9]) it was “Noncompetitive”; in data set [4] (setting [8]) it was “Competitive”; in data set [4] (setting [9]), “Noncompetitive”.

“M3RA: ternary complex of MLL3 SET domain, RBBP5AS-ABM and ASH2LSPRY”: the kcat in data set [3] (from secondary plots) came to 0.108 ± 0.00783 s⁻¹.

As to “M4RA: ternary complex of MLL4 SET domain, RBBP5AS-ABM and ASH2LSPRY”, the kcat in data set [4] (from secondary plots) is 0.108 ± 0.00533 s⁻¹.

B1: M3RA (MLL3SET-RBBP5AS-ABM-ASH2LSPRY) (Homo sapiens) (protein)
chain: SNVYLARSRIQGLGLYAARDIEKHTMVIEYIGTIIRNEVANRKEKLYESQNRGVYMFRMDNDHVIDATLTGGPARYINHSCAPNCVAEVVTFERGHKIIISSSRRIQKGEELCYDYK
Regarding B1, in data set [5], the Michaelis constant (Km) stood at 20.0 ± 1.5 µM and the kcat is 0.0833 ± 0.0017 s⁻¹.

B2: M4RA (MLL4SET-RBBP5AS-ABM-ASH2LSPRY) (Homo sapiens) (protein)
chain: NNVYLARSRIQGLGLYAAKDLEKHTMVIEYIGTIIRNEVANRREKIYEEQNRGIYMFRINNEHVIDATLTGGPARYINHSCAPNCVAEVVTFDKEDKIIIISSRRIPKGEELTYDYQ
Turning to B2, in data set [6], the Km worked out at 6.9 ± 0.4 µM and the kcat came to 0.08 ± 0.0017 s⁻¹.
